The values below come from ChEMBL document CHEMBL4261561, “Thiosemicarbazone-based selective proliferation inactivators inhibit gastric cancer cell growth, invasion, and migration” (Medchemcomm, 2017).

A value given as a limit tells only on which side of the number the result lay.

For one experiment, the system named is MCF7. The experiment is described as follows: Antiproliferative activity against human MCF7 cells after 72 hrs by MTT assay. It is filed as functional, cell-based. The conditions noted are these: MCF7, 72 h. Put shortly:
(§1)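 Exponentially growing cells were seeded at about 3×10^3 per well and left 24 h, then given fresh medium with a range of compound concentrations for 72 h. MTT solution (5 mg/mL) was added for another 4 h. Medium was removed, formazan was dissolved in DMSO, and absorbance was read at 570 nm. IC50 was derived statistically.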
Background: Formazan colour is commonly taken as a measure of viable cells.

A further experiment has as its system SMMC-7721. The experiment is described as follows: Antiproliferative activity against human SMMC7721 cells after 72 hrs by MTT assay. The format is functional, cell-based. The conditions noted are these: SMMC-7721, 72 h. In outline: as §1
Another experiment concerns MGC-803. The experiment is described as follows: Antiproliferative activity against human MGC803 cells after 72 hrs by MTT assay. The format is functional, cell-based. The settings on record: MGC-803, 72 h. Put shortly: as §1
In the next experiment the test system is GES1. The experiment is described as follows: Cytotoxicity against human GES-1 cells after 72 hrs by MTT assay. The settings on record: GES1, 72 h. The format is cell-based. Put shortly:
as §1

Usually IC50 stands for the midpoint of a concentration-inhibition curve. Low values mean greater potency, high ones weaker potency. As for `C/C(=N\NC(=S)N1CCOCC1)c1ccc(O)cc1`, the IC50 in the experiment with MCF7, in the experiment with SMMC-7721 and in the experiment with MGC-803 was above 64 µM each time.

Take `S=C(N/N=C/c1ccc2ccccc2c1)N1CCOCC1`: the IC50 with MCF7 is above 64 µM; in the experiment with SMMC-7721, above 64 µM; with MGC-803 it was 32.6 µM.

For `Oc1ccccc1/C=N/NC(=S)Nc1ccccc1`, the IC50 was found to be 12.4 µM in the experiment with MCF7, 34.1 µM with SMMC-7721 and 2.42 µM with MGC-803.

For the compound `Oc1ccc(Cl)cc1/C=N/NC(=S)N1CCOCC1`, the figures for the IC50 in the experiment on MCF7, with SMMC-7721 and in the experiment with MGC-803 were above 64 µM, 35.3 µM and 16.3 µM, respectively.

Regarding `C/C(=N\NC(=S)N1CCOCC1)c1ccccc1`, the values for the IC50 in the experiment with MCF7, in the experiment with SMMC-7721 and in the experiment with MGC-803 were 44.6 µM, above 64 µM and 32.6 µM, respectively.

For the compound `NC(=S)N/N=C/c1ncccc1N` [TRIAPINE], the IC50 came out at 18.9 µM with MCF7, 5.4 µM in the experiment on GES1, 42.8 µM in the experiment on SMMC-7721 and 9.68 µM in the experiment on MGC-803.

Turning to `C/C(=N\NC(=S)N1CCN(C(=O)OC(C)(C)C)CC1)c1cc(Cl)ccc1O`, the IC50 in the experiment with MCF7 was above 64 µM; in the experiment on SMMC-7721, above 64 µM; with MGC-803, 58.4 µM.

Take `C/C(=N\NC(=S)N1CCOCC1)c1cccc(O)c1`: the IC50 in the experiment with MCF7, with SMMC-7721 and in the experiment on MGC-803 was above 64 µM in each case.

For the compound `C/C(=N\NC(=S)N1CCOCC1)c1ccccc1O`, the IC50 was 49.2 µM in the experiment with MCF7, above 64 µM in the experiment on SMMC-7721 and 11.2 µM with MGC-803.
